In ChEMBL document CHEMBL4732185, “Synthesis, biological evaluation and structure-activity relationship of novel dichloroacetophenones targeting pyruvate dehydrogenase kinases with potent anticancer activity” (Eur J Med Chem, 2021):

How the values were obtained:
Type in all cases: functional
Details in all cases: read-out: GI
[1] = system: MCF7; assay: Antiproliferative activity against human MCF7 cells assessed as growth inhibition at 1 uM after 72 hrs by MTT assay relative to control
Procedure, shortened: (§1)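 Single-concentration MTT screen on MCF-7 and A549 cells grown in DMEM + 10% FBS. Cells at 3000–6000/well, cultured overnight, then given compound in buffer with 1% DMSO for 72 h. MTT (0.5 mg/mL) added for 4 h, formazan dissolved in DMSO, A570 read. Percent inhibition reported as the average ± S.D. of three independent measurements.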

[2] = system: A549; assay: Antiproliferative activity against human A549 cells assessed as growth inhibition at 10 uM after 72 hrs by MTT assay relative to control; procedure, shortened: as §1
[3] = system: A549; assay: Antiproliferative activity against human A549 cells assessed as growth inhibition at 1 uM after 72 hrs by MTT assay relative to control; procedure, shortened: as §1

`CC(C)(CO)c1ccc(Nc2ccc(C(=O)C(Cl)Cl)cc2[N+](=O)[O-])cc1` showed an inhibition of growth at 1 µM [1] of 38.9%, an inhibition of growth at 10 µM [2] of 98.6% and an inhibition of growth at 1 µM [3] of 29.4%.
